Common to all, as to format: cell-based
In one assay the test system is SKOV3 cells. As to the kind of experiment: MTT cytotoxicity assay, SKOV3. The conditions noted are these: Homo sapiens, SK-OV-3, read-out: IC50 SKOV3. Summed up:
(§1)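 Human lines were grown in RPMI 1640 with 10% FBS at 37 °C and 5% CO2; MCF-7 medium also had glutamine, HEPES and pyruvate. Log-phase cells were seeded, preincubated for 24 h, then treated for 72 h with DMSO-dissolved test compound at 0, 1.25, 2.5, 5, 10 or 20 μM. MTT (5 mg mL−1 stock) was added for 4 h, formazan was dissolved in DMSO and OD was read at 550 nm.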
For orientation: Formazan colour is commonly taken as a measure of viable cells.

In another assay the test system is HeLa cells. As to the kind of experiment: MTT cytotoxicity assay, HeLa. As to conditions: Homo sapiens, read-out: IC50 Hela. In outline: as §1
The subject of a further assay is HepG2 cells. Put plainly: MTT cytotoxicity assay, HepG2. The conditions noted are these: Homo sapiens, HepG2, read-out: IC50 HepG2. In outline: as §1

As usually defined, the IC50 is the concentration that inhibits the measured activity by half. Turning to `CC(=O)O[C@H]1C(=O)[C@@]2(C)[C@H]([C@H](OC(=O)c3ccccc3)[C@]3(O)C[C@H](OC(=O)[C@H](O)[C@@H](NC(=O)c4ccccc4)c4ccccc4)C(C)=C1C3(C)C)[C@]1(OC(C)=O)CO[C@@H]1C[C@@H]2O` [Paclitaxel], the half-maximal inhibitory concentration (IC50) in the assay with SKOV3 cells came out at 3.8 nM; in the assay on HeLa cells it was 3 nM; in the assay with HepG2 cells, 1.5 nM.

For the origin of these results see PMC9076386 (RSC Advances, 2019).
